The source made the active and inactive calls.
Experiments:
[1] = Toxicity in ip dosed Swiss CD mouse measured 0.5 to 2 hrs post treatment; format: organism-based; conditions: in vivo
Mus musculus [2] = test: Analgesic activity in Swiss CD mouse assessed as elevation of response latency at 32 mg/kg, ip measured 0.5 hr post treatment by tail flick method relative to control; format: functional; conditions: route intraperitoneal
How it was run: (§1)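 Male mice, about 20 g, dosed ip in saline (solution or suspension). High-intensity heat was focused on the tail, and latency to a sudden tail flick was timed, with a 10-s cutoff. Tests ran at 0.5 and 2 h post-dose, with at least ten mice per dose. Percent control = mean latency ÷ mean control latency × 100; 200% was the lower bound of activity.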

Mus musculus [3] = test: Analgesic activity in Swiss CD mouse assessed as elevation of response latency at 32 mg/kg, ip measured 2 hrs post treatment by tail flick method relative to control; format: functional; conditions: route intraperitoneal; how it was run: as §1
Mus musculus [4] = test: Analgesic activity in Swiss CD mouse at 32 mg/kg, ip measured 0.5 hr post treatment by hot-plate method relative to control; format: functional; conditions: route intraperitoneal
How it was run: (§2)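 Male mice, about 20 g, dosed ip in saline. Each mouse was dropped into a glass cylinder on an aluminium plate held at 57 °C. Latency to the first flick of a hind foot was timed at 0.5 and 2 h post-dose, with a 10-s cutoff. At least ten mice per dose. Percent control = mean latency ÷ mean control latency × 100; 200% was the lower bound of activity.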

Mus musculus [5] = test: Analgesic activity in Swiss CD mouse at 32 mg/kg, ip measured 2 hrs post treatment by hot-plate method relative to control; format: functional; conditions: route intraperitoneal; how it was run: as §2
Mus musculus [6] = test: Analgesic activity in Swiss CD mouse assessed as elevation of response latency at 100 mg/kg, ip measured 0.5 hr post treatment by tail flick method relative to control; format: functional; conditions: route intraperitoneal; how it was run: as §1
Mus musculus [7] = test: Analgesic activity in Swiss CD mouse at 100 mg/kg, ip measured 2 hrs post treatment by hot-plate method relative to control; format: functional; conditions: route intraperitoneal; how it was run: as §2
Mus musculus [8] = test: Analgesic activity in Swiss CD mouse at 100 mg/kg, ip measured 0.5 hr post treatment by hot-plate method relative to control; format: functional; conditions: route intraperitoneal; how it was run: as §2
Mus musculus [9] = test: Analgesic activity in Swiss CD mouse assessed as elevation of response latency at 100 mg/kg, ip measured 2 hrs post treatment by tail flick method relative to control; format: functional; conditions: route intraperitoneal; how it was run: as §1
Canis familiaris = species on record: Canis familiaris; test: Analgesic activity in dog assessed as increase in response threshold by radiant heat method; format: functional, organism-based; conditions: Canis lupus familiaris
How it was run: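 Male mongrel dogs (9-12 kg) given drug sc or orally; radiant heat threshold read as reflex fasciculations of the back muscles. Tested at 0.5 and 2 h after dosing, with the end point expressed as percent of control latency.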

Mus musculus [10] = species on record: Mus musculus; test: Toxicity in Swiss CD mouse assessed as Straub tail symptom; format: organism-based; conditions: in vivo
Rattus norvegicus [11] = species on record: Rattus norvegicus; test: Toxicity in Sprague-Dawley CD rat assessed as Straub tail symptom; format: organism-based; conditions: in vivo
Mus musculus [12] = test: Analgesic activity in ip dosed Swiss CD mouse by tail flick method relative to control in presence of naloxone; format: functional, organism-based
Mus musculus [13] = test: Analgesic activity in ip dosed Swiss CD mouse by hot-plate method relative to control in presence of naloxone; format: functional, organism-based
Rattus norvegicus [14] = test: Neuroleptic activity in decarboxylase-inhibited Sprague-Dawley CD rat brain assessed as increase in DOPA accumulation at 0.01 mmol/kg relative to control; format: functional; design: scale not given: the % may be the effect or the level left
Rattus norvegicus [15] = test: Neuroleptic activity in ip dosed Sprague-Dawley CD rat assessed as reversal of amphetamine-induced stereotypy compound administered 1hr prior challenge; format: functional
How it was run: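 Rats dosed ip, then given amphetamine sulfate 5 mg/kg 1 h later. The ED50 is the dose that reverses the amphetamine-induced stereotypy.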

Rattus norvegicus [16] = test: Analgesic activity in Sprague-Dawley CD rat at 32 mg/kg, ip measured 0.5 to 2 hrs post treatment by flinch-jump method relative to control; format: functional, organism-based; design: dose 32 mg/kg
How it was run: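 Male rats, 200-300 g, dosed ip (saline solution or suspension). A single rising series of 1-s foot shocks was given just before and at 0.5 and 2 h after dosing. The minimum shock intensity (mA) evoking each behaviour was recorded. No response at the 2.2-mA level counted as activity. At least five rats per dose.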

SMILES | Activity (Mus musculus [6]) [%] | Activity (Mus musculus [7]) [%] | Activity (Mus musculus [8]) [%] | Activity (Mus musculus [9]) [%] | other results
COc1ccc(OC)c2c1C=C(CN1CCCC1)CC2.Cl |  |  |  |  | LD50 [1]: 32 mg/kg; Activity (Mus musculus [2]): 111%; Activity (Mus musculus [3]): 99%; Activity (Mus musculus [4]): 177%; Activity (Mus musculus [5]): 132%
COc1ccc(Cl)c2c1CCC(CN1CCC(C)CC1)=C2.Cl |  |  |  |  | LD50 [1]: 32 mg/kg; Activity (Mus musculus [2]): 128%; Activity (Mus musculus [3]): 115%; Activity (Mus musculus [4]): 158%; Activity (Mus musculus [5]): 135%
COc1ccc(Cl)c2c1CCC(CN1CCCCC1)=C2.Cl | 212 | 127 | 155 | 167 | 
COc1ccc(Cl)c2c1CCC(CN1CCC(C(N)=O)CC1)=C2.O | 274 | 329 | 314 | 132 | Activity (Canis familiaris): inactive; Activity (Mus musculus [10]): Non-toxic; Activity (Rattus norvegicus [11]): Non-toxic; Activity (Mus musculus [12]): inactive; Activity (Mus musculus [13]): inactive
COc1ccc(Cl)c2c1CCC(CN1CCC(c3ccccc3)CC1)=C2.O | 109 | 171 | 233 | 106 | 
COc1ccc(Cl)c2c1CCC(CN1CCC(C(=O)N3CCOCC3)CC1)=C2.Cl | 162 | 95 | 107 | 133 | 
COc1ccc2c(c1)C=C(CN1CCCC1)CC2 | 149 | 98 | 114 | 129 | 
COc1ccc(Cl)c2c1CCC(CN1CCC(C(=O)N3CCCC3)CC1)=C2.Cl.O | 262 | 155 | 213 | 172 | Activity (Rattus norvegicus [14]): 332%
CNC(=O)C1CCN(CC2=Cc3c(Cl)ccc(OC)c3CC2)CC1.Cl.O | 208 | 167 | 221 | 166 | 
C=CCN1CCN(CC2=Cc3c(Cl)ccc(OC)c3CC2)CC1.Cl | 159 | 127 | 164 | 137 | 
CCOC(=O)N1CCN(CC2=Cc3c(Cl)ccc(OC)c3CC2)CC1.Cl | 223 | 233 | 274 | 199 | 
CCC(=O)O[C@](Cc1ccccc1)(c1ccccc1)[C@H](C)CN(C)C [PROPOXYPHENE] | 169 | 138 | 139 | 146 | 
COc1ccc(Cl)c2c1CCC(CN1CCC(O)(c3ccc(Cl)cc3)CC1)=C2.O=S(=O)(O)O | 162 | 102 | 177 | 123 | 
COc1ccc(Cl)c2c1CCC(CN1CCC3(CC1)C(=O)NCN3c1ccccc1)=C2 |  |  |  |  | Activity (Rattus norvegicus [14]): 154%; ED50 (Rattus norvegicus [15]): 1 mg/kg
COc1ccc(Cl)c2c1CCC(CN1CCC(C(C)=O)(c3ccccc3)CC1)=C2.Cl | 134 | 124 | 143 | 122 | 
COc1ccc(Cl)c2c1CCC(CN1CCN(c3cccc(C(F)(F)F)c3)CC1)=C2.O | 119 | 149 | 167 | 118 | 
COc1ccc(Cl)c2c1CCC(CN1CCN(CCO)CC1)=C2 | 187 | 236 | 249 | 191 | 
CCC(=O)OC1CCN(CC2=Cc3c(Cl)ccc(OC)c3CC2)CC1.Cl | 237 | 101 | 95 | 179 | 
COc1ccc(Cl)c2c1CCC(CN1CCC(O)CC1)=C2.Cl | 239 | 142 | 174 | 180 | 
COc1ccc(Cl)c2c1CCC(CN1CCN(c3ccc(Cl)cc3)CC1)=C2 | 184 | 160 | 202 | 159 | 

SMILES | Activity (Mus musculus [6]) [%] | Activity (Mus musculus [7]) [%] | Activity (Mus musculus [8]) [%] | Activity (Mus musculus [9]) [%] | other results
COc1ccc(F)c2c1CCC(CN1CCCC1)=C2.Cl |  |  |  |  | LD50 [1]: 32 mg/kg; Activity (Mus musculus [2]): 170%; Activity (Mus musculus [3]): 141%; Activity (Mus musculus [4]): 183%; Activity (Mus musculus [5]): 149%
COc1ccc(Cl)c2c1CCC(CN1CCC(C(=O)N3CCCCC3)CC1)=C2.Cl.O | 235 | 124 | 170 | 149 | 
CCN(CC)C(=O)C1CCCN(CC2=Cc3c(Cl)ccc(OC)c3CC2)C1.Cl.O (stereo unspecified) | 250 | 175 | 107 | 214 | Activity (Rattus norvegicus [16]): inactive
COc1cc2c(cc1OC)CCC(CN1CCCC1)=C2.Cl | 101 | 135 | 173 | 95 | 
C=CCNCC1=Cc2c(Cl)ccc(OC)c2CC1.Cl | 131 | 115 | 158 | 108 | 
COc1ccc(C)c2c1CCC(CN1CCCC1)=C2.Cl |  |  |  |  | LD50 [1]: 32 mg/kg; Activity (Mus musculus [2]): 177%; Activity (Mus musculus [3]): 135%; Activity (Mus musculus [4]): 177%; Activity (Mus musculus [5]): 145%
COc1ccc(Cl)c2c1CCC(CN1CCC(O)(c3ccccc3)CC1)=C2.Cl | 196 | 175 | 249 | 158 | 
CN1CCN(CC/C=C2/c3ccccc3Sc3ccc(S(=O)(=O)N(C)C)cc32)CC1 [THIOTHIXENE] |  |  |  |  | ED50 (Rattus norvegicus [15]): 0.32 mg/kg
Cc1cc(C)c2c(c1)C=C(CN1CCCC1)CC2.Cl |  |  |  |  | LD50 [1]: 32 mg/kg; Activity (Mus musculus [2]): 124%; Activity (Mus musculus [3]): 126%; Activity (Mus musculus [4]): 126%; Activity (Mus musculus [5]): 120%
COc1ccc(Cl)c2c1CCC(CN1CCCC(C(N)=O)C1)=C2.Cl (stereo unspecified) | 91 | 170 | 197 | 106 | Activity (Rattus norvegicus [16]): inactive
Br.COc1cccc2c1CCC(CN1CCCC1)=C2 |  |  |  |  | LD50 [1]: 32 mg/kg; Activity (Mus musculus [2]): 80%; Activity (Mus musculus [3]): 90%; Activity (Mus musculus [4]): 129%; Activity (Mus musculus [5]): 103%
COc1ccc(Cl)c2c1CCC(CN1CCC(C(=O)NC3CCCCC3)CC1)=C2 | 219 | 95 | 107 | 154 | 
COc1ccc2c(c1)CCC(CN1CCCC1)=C2.Cl | 92 | 103 | 96 | 92 | 
COc1ccc(N2CCN(CC3=Cc4c(Cl)ccc(OC)c4CC3)CC2)cc1 | 131 | 120 | 129 | 123 | 
COc1ccc(Cl)c2c1CCC(CNCC1CC1)=C2.Cl | 203 | 171 | 224 | 162 | 
COc1ccc(Cl)c2c1CCC(CN1CCN(S(N)(=O)=O)CC1)=C2.Cl | 104 | 109 | 123 | 88 | 
COc1ccc(Cl)c2c1CCC(CN1CCN(C)CC1)=C2 | 198 | 218 | 274 | 137 | 
CNCC1=Cc2c(Cl)ccc(OC)c2CC1.Cl |  |  |  |  | LD50 [1]: 32 mg/kg; Activity (Mus musculus [2]): 163%; Activity (Mus musculus [3]): 127%; Activity (Mus musculus [4]): 139%; Activity (Mus musculus [5]): 120%
COc1ccc(Cl)c2c1CCC(CN1CCC(OC(C)=O)(c3ccccc3)CC1)=C2.Cl.O |  |  |  |  | LD50 [1]: 32 mg/kg; Activity (Mus musculus [10]): Toxic; Activity (Rattus norvegicus [11]): Toxic; Activity (Mus musculus [2]): 317%; Activity (Mus musculus [12]): inactive; Activity (Mus musculus [13]): inactive; Activity (Mus musculus [3]): 320%; Activity (Mus musculus [4]): 315%; Activity (Mus musculus [5]): 345%

Reference: ChEMBL document CHEMBL3243935, “Analgesic and tranquilizing activity of 5,8-disubstituted 2-aminomethyl-3,4-dihydronaphthalenes” (J Med Chem, 1978)
